For data set [1], the system named is HepG2. Description: Cytotoxicity against human HepG2 cells after 72 hrs by MTT assay. The format is functional, cell-based. The note with it: HepG2, 72 h. An outline of the steps: (§1)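 MTT assay. Cells were plated and grown 24 h at 37 °C, 5% CO2, then exposed to compound in medium with 0.1% DMSO for 72 h. MTT (5 mg/mL in PBS) was added for 4 h and absorbance read at 490 nm. IC50 was taken from dose-response curves; at least three independent experiments.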
Background: Tetrazolium dyes change colour on reduction, which living cells bring about.

Data set [2] can be described thus: Induction of NO release assessed as nitrite formation in PBS at 100 uM up to 300 mins by Griess assay. An outline of the steps: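 Compound at 100 μM was incubated at 37 °C in PBS, pH 7.4, containing 2% DMSO and 5.0 mM L-cysteine, in acellular or HepG2 cell lysates, and sampled over time. Samples were mixed with Griess reagent at 37 °C for 15 min and read at 540 nm. Nitrite was quantified against a sodium nitrite standard curve, in triplicate.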
Background: The Griess reaction detects nitrite, a stable product of nitric oxide.

For data set [3], the system named is Mus musculus. As to the kind of experiment: Toxicity in ICR mouse xenografted with […] cells assessed as body weight at 30 mg/kg, iv administered once daily for 21 days measured post last dose (reference value: 26 +/- 0.6 g). The format is organism-based. The note with it: in vivo, 504 h. Background: A xenograft is tissue or cells of one species grown in another, often human tumour cells in immunodeficient mice.

Data set [4] deals with L02. Description: Cytotoxicity against human LO2 cells after 72 hrs by MTT assay. The format is cell-based. The note with it: L02, 72 h. Summed up: as §1
The test system of data set [5] is HL-60. Description: Cytotoxicity against human HL60 cells after 72 hrs by MTT assay. The note with it: HL-60, 72 h. The format is functional, cell-based. An outline of the steps: as §1
The test system of data set [6] is H22. As to the kind of experiment: Antitumor activity against […] H22 cells xenografted in ICR mouse assessed as tumor growth inhibition at 30 mg/kg, iv administered once daily for 21 days measured post last dose relative to control. The format is functional. The note with it: 504 h, read-out: TGI.
Data set [7] deals with SMMC-7721. Description: Cytotoxicity against human SMMC7721 cells after 72 hrs by MTT assay. The format is functional, cell-based. The note with it: SMMC-7721, 72 h. Summed up: as §1
Data set [8] deals with HCT-116. As to the kind of experiment: Cytotoxicity against human HCT116 cells after 72 hrs by MTT assay. The format is functional, cell-based. The note with it: HCT-116, 72 h. Summed up: as §1
The subject of data set [9] is H22. As to the kind of experiment: Antitumor activity against human H22 cells xenografted in ICR mouse assessed as tumor growth inhibition at 20 mg/kg, iv administered once daily for 21 days measured post last dose relative to control. The note with it: 504 h, read-out: TGI.

Each structure is given as a SMILES string. pIC50: −log10 of the molar value. Activity calls are given as the source filed them. No cut-off for these calls is given here. Where only a bound is given, the exact number is not on record here.

Broadly, the pIC50 is −log10 of the IC50, conventionally taken in molar units. A lower pIC50 goes with a large IC50. For `COc1ccc2cc3[n+](cc2c1OCCCCCO[N+](=O)[O-])CCc1cc2c(cc1-3)OCO2`, the negative-log IC50 (pIC50) in [1] is 4.91.
Compound `COc1cc2c(cc1OC)-c1cc3ccc(OC)c(OCCCCCCCCO[N+](=O)[O-])c3c[n+]1CC2` gave a pIC50 in data set [1] of 5.41. Also, in data set [2], the result was Active.
`COc1cc2c(cc1OC)-c1cc3ccc(OC)c(OCCCCCCCCCCCCO[N+](=O)[O-])c3c[n+]1CC2`: the pIC50 in data set [1] is 5.59.
In [1], `COc1cc2c(cc1OC)-c1cc3ccc(OC)c(OCCCCCCCCCCO[N+](=O)[O-])c3c[n+]1CC2` had a negative-log IC50 (pIC50) of 5.25.
In the case of `COc1cc2c(cc1OC)-c1c(Br)c3ccc(OC)c(OCCCCCCCCCCO[N+](=O)[O-])c3c[n+]1CC2`, the negative-log IC50 (pIC50) in data set [1] was 5.52.
With `COc1ccc2cc3[n+](cc2c1OCCCCCCCCCCCCO[N+](=O)[O-])CCc1cc2c(cc1-3)OCO2`, the negative logarithm of the IC50 (pIC50) in data set [1] is 5.60. In addition, the outcome in data set [2] was Active.
For `COc1cc2c(cc1OC)-c1cc3ccc(OC)c(OC)c3c[n+]1CC2.[Cl-]` [PALMATINE CHLORIDE], the Activity in [3] was 25.5 g. The pIC50 in [4], in data set [1], in data set [5], in data set [7] and in [8] was < 4.00 each time. In addition, in [6], the inhibition in vivo at 30 mg/kg was found to be 41.6%.
Regarding `COc1ccc2cc3[n+](cc2c1OC(=O)CCCCCO[N+](=O)[O-])CCc1cc2c(cc1-3)OCO2`, the pIC50 in [1] was < 4.00.
In data set [1], `COc1ccc2cc3[n+](cc2c1OCCCCCCO[N+](=O)[O-])CCc1cc2c(cc1-3)OCO2` showed a pIC50 of 5.07.
Same read-out and setting: in the case of `COc1ccc2cc3[n+](cc2c1OCCO[N+](=O)[O-])CCc1cc2c(cc1-3)OCO2` it was 4.60; in that of `COc1cc2c(cc1OC)-c1c(Br)c3ccc(OC)c(OCCCCCCCCCCCCO[N+](=O)[O-])c3c[n+]1CC2`, 5.70.
In data set [1], `COc1ccc2cc3[n+](cc2c1OCCCCCCCCCCO[N+](=O)[O-])CCc1cc2c(cc1-3)OCO2` had a pIC50 of 5.36.
In turn, `COc1ccc2cc3[n+](cc2c1OCCCO[N+](=O)[O-])CCc1cc2c(cc1-3)OCO2` had a negative logarithm of the IC50 (pIC50) in data set [1] of 4.66.
In the case of `O=P1(N(CCCl)CCCl)NCCCO1` (stereo unspecified) [CYCLOPHOSPHAMIDE ANHYDROUS], the inhibition in vivo at 20 mg/kg in [9] was 67.1%.
As for `COc1ccc2cc3[n+](cc2c1OC(=O)CCCCCCCCCO[N+](=O)[O-])CCc1cc2c(cc1-3)OCO2`, the pIC50 in data set [1] is < 4.00.
Turning to `COc1ccc2c(c1OCCCCCCCCO[N+](=O)[O-])CN1CCc3cc4c(cc3C1C2)OCO4` (stereo unspecified), the pIC50 in data set [1] is < 4.00.
For the compound `COc1ccc2cc3[n+](cc2c1OC)CCc1cc2c(cc1-3)OCO2` [BERBERINE CHLORIDE], the pIC50 in data set [4] is 4.15; in data set [1] it was 4.31; in data set [5] it was 4.56; in data set [7], 4.59; in data set [8], 4.40.
In the case of `COc1ccc2cc3[n+](cc2c1OC(=O)CCCCCCCO[N+](=O)[O-])CCc1cc2c(cc1-3)OCO2`, the negative-log IC50 (pIC50) in data set [1] is < 4.00. The result in [2] was Active.
In turn, `COc1ccc2cc3[n+](cc2c1OCCCCO[N+](=O)[O-])CCc1cc2c(cc1-3)OCO2` had a negative logarithm of the IC50 (pIC50) in data set [1] of 4.74. Moreover, the result in data set [2] was Active.
Regarding `COc1ccc2c(Br)c3[n+](cc2c1OCCCCCCCCO[N+](=O)[O-])CCc1cc2c(cc1-3)OCO2`, the negative logarithm of the IC50 (pIC50) in [1] was 5.38. In data set [2], the result was Active.
As to `COc1ccc2cc3[n+](cc2c1OCCCCCCCCO[N+](=O)[O-])CCc1cc2c(cc1-3)OCO2`, the pIC50 in data set [4] was 4.47; in data set [1] it was 5.61; in [5], 5.85; in data set [7], 5.55; in data set [8], 5.80. For the same compound, the result in [2] was Active.

The values are drawn from ChEMBL document CHEMBL4024711, “Design, synthesis and biological evaluation of novel nitric oxide-donating protoberberine derivatives as antitumor agents” (Eur J Med Chem, 2017).
